Reference: ChEMBL document CHEMBL3097989, “Antimicrobial activity of de novo designed cationic peptides against multi-resistant clinical isolates” (Eur J Med Chem, 2014)

Columns and labels:
Type in all cases: functional
[1] = tested on: Staphylococcus haemolyticus; assay: Antibacterial activity against Staphylococcus haemolyticus M3014 by microdilution test
Method in brief: (§1)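 MIC by standard broth microdilution following CLSI recommendations, in Mueller Hinton broth supplemented with Ca²⁺ (20-25 mg/L) and Mg²⁺ (10-12.5 mg/L); ATCC reference strains included in the panel.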

Acinetobacter sp. [2] = assay: Antibacterial activity against Acinetobacter sp. M7489 clinical isolate expressing blaOXA-51 and blaTEM gene by microdilution test
Method in brief: (§2)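 MIC by standard broth microdilution following CLSI recommendations, in Mueller Hinton broth supplemented with Ca²⁺ (20-25mg/L) and Mg²⁺ (10-12.5mg/L); peptides tested against a panel of multi-resistant clinical isolates plus ATCC reference strains.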

Klebsiella pneumoniae [3] = assay: Antibacterial activity against Klebsiella pneumoniae M11245 clinical isolate expressing blaKPC-2 and blaPER-2 gene by microdilution test; method in brief: as §2
Pseudomonas aeruginosa [4] = assay: Antibacterial activity against Pseudomonas aeruginosa M7728 clinical isolate expressing blaIMP gene by microdilution test; method in brief: as §1
Acinetobacter sp. [5] = assay: Antibacterial activity against Acinetobacter sp. M5277 clinical isolate expressing blaPER gene by microdilution test; method in brief: as §2
Enterococcus faecium [6] = assay: Antibacterial activity against Enterococcus faecium M6261 by microdilution test; method in brief: as §2
Acinetobacter sp. [7] = assay: Antibacterial activity against Acinetobacter sp. M7978 clinical isolate expressing blaIMP-1 gene by microdilution test; method in brief: as §2
Enterococcus faecalis [8] = assay: Antibacterial activity against Enterococcus faecalis M4992 clinical isolate expressing vanA gene by microdilution test; method in brief: as §2
Acinetobacter sp. [9] = assay: Antibacterial activity against Acinetobacter sp. PFAV1 clinical isolate expressing blaOXA-51, blaOXA-58 and blaPER gene by microdilution test; method in brief: as §2
Enterococcus faecium [10] = assay: Antibacterial activity against Enterococcus faecium PZAP95 by microdilution test; method in brief: as §2
Acinetobacter sp. [11] = assay: Antibacterial activity against Acinetobacter sp. M9665 clinical isolate expressing blaOXA-51 gene by microdilution test; method in brief: as §2
Klebsiella pneumoniae [12] = assay: Antibacterial activity against Klebsiella pneumoniae M9170 clinical isolate expressing blaOXA-GIII gene by microdilution test; method in brief: as §2
Escherichia coli [13] = assay: Antibacterial activity against Escherichia coli M9209 clinical isolate expressing blaKPC-2 gene by microdilution test; method in brief: as §2
Enterococcus faecalis [14] = assay: Antibacterial activity against Enterococcus faecalis M6983 clinical isolate expressing vanA gene by microdilution test; method in brief: as §2
[15] = tested on: Staphylococcus epidermidis; assay: Antibacterial activity against Staphylococcus epidermidis M2931 by microdilution test; method in brief: as §1
Staphylococcus warneri = assay: Antibacterial activity against Staphylococcus warneri M6823 clinical isolate expressing mecA gene by microdilution test; method in brief: as §1
Escherichia coli [16] = assay: Antibacterial activity against Escherichia coli M5306 clinical isolate expressing blaPER-2, blaCTX-M-2 and blaTEM-1 gene by microdilution test; method in brief: as §2
Staphylococcus aureus [17] = assay: Antibacterial activity against Staphylococcus aureus M2832 clinical isolate expressing mecA gene by microdilution test; method in brief: as §1
Staphylococcus aureus [18] = assay: Antibacterial activity against Staphylococcus aureus M4046 clinical isolate expressing mecA gene by microdilution test; method in brief: as §1
[19] = tested on: Staphylococcus haemolyticus; assay: Antibacterial activity against Staphylococcus haemolyticus M2976 clinical isolate expressing mecA gene by microdilution test; method in brief: as §1
Klebsiella pneumoniae [20] = assay: Antibacterial activity against Klebsiella pneumoniae M1803 clinical isolate expressing blaPER-2, blaCTX-M-2, blaTEM-1, blaSHV and blaOXA-9 gene by microdilution test; method in brief: as §2
Escherichia coli [21] = assay: Antibacterial activity against Escherichia coli PNEU23 clinical isolate expressing blaOXA-GIII and blaTEM-1 gene by microdilution test; method in brief: as §2
Pseudomonas aeruginosa [22] = assay: Antibacterial activity against Pseudomonas aeruginosa ATCC 27853 by microdilution test; method in brief: as §2
Klebsiella pneumoniae [23] = assay: Antibacterial activity against Klebsiella pneumoniae M9491 clinical isolate expressing blaMOX gene by microdilution test; method in brief: as §2
Staphylococcus aureus [24] = assay: Antibacterial activity against Staphylococcus aureus P204 clinical isolate expressing ermA gene by microdilution test; method in brief: as §1
Enterococcus gallinarum [25] = assay: Antibacterial activity against Enterococcus gallinarum M2723 clinical isolate expressing vanC1 and vanA gene by microdilution test; method in brief: as §2
Enterococcus gallinarum [26] = assay: Antibacterial activity against Enterococcus gallinarum M2685 clinical isolate expressing vanC1 and vanA gene by microdilution test; method in brief: as §2
Pseudomonas aeruginosa [27] = assay: Antibacterial activity against Pseudomonas aeruginosa M5109 clinical isolate expressing blaVIM and blaGES-1 gene by microdilution test; method in brief: as §1
[28] = tested on: Staphylococcus saprophyticus; assay: Antibacterial activity against Staphylococcus saprophyticus M4070 clinical isolate expressing mecA gene by microdilution test; method in brief: as §1
Enterococcus faecium [29] = assay: Antibacterial activity against Enterococcus faecium M2481 clinical isolate expressing vanB gene by microdilution test; method in brief: as §2
Klebsiella pneumoniae [30] = assay: Antibacterial activity against Klebsiella pneumoniae M9375 clinical isolate expressing blaCTX-M-2, blaTEM-1 and blaSHV-1 gene by microdilution test; method in brief: as §2
Enterococcus faecalis [31] = assay: Antibacterial activity against Enterococcus faecalis M6534 clinical isolate expressing vanB gene by microdilution test; method in brief: as §2
Staphylococcus hominis = assay: Antibacterial activity against Staphylococcus hominis M2973 clinical isolate expressing mecA gene by microdilution test; method in brief: as §1
Acinetobacter sp. [32] = assay: Antibacterial activity against Acinetobacter sp. M5282 clinical isolate expressing blaOXA-51 gene by microdilution test; method in brief: as §2
Escherichia coli [33] = assay: Antibacterial activity against Escherichia coli M7859 clinical isolate expressing blaCIT gene by microdilution test; method in brief: as §2
Pseudomonas aeruginosa [34] = assay: Antibacterial activity against Pseudomonas aeruginosa M11005 clinical isolate expressing blaKPC-2 gene by microdilution test; method in brief: as §2
Enterococcus faecium [35] = assay: Antibacterial activity against Enterococcus faecium M2304 clinical isolate expressing vanA gene by microdilution test; method in brief: as §2
Staphylococcus aureus [36] = assay: Antibacterial activity against Staphylococcus aureus M6794 clinical isolate expressing mecA gene by microdilution test; method in brief: as §1
Klebsiella pneumoniae [37] = assay: Antibacterial activity against Klebsiella pneumoniae M5825 clinical isolate expressing blaGES-3 and blaCTX-M-2 gene by microdilution test; method in brief: as §2
Klebsiella pneumoniae [38] = assay: Antibacterial activity against Klebsiella pneumoniae M9310 clinical isolate expressing blaCTX-M-2, blaTEM-1 and blaSHV-1 gene by microdilution test; method in brief: as §2
Pseudomonas aeruginosa [39] = assay: Antibacterial activity against Pseudomonas aeruginosa M7723 clinical isolate expressing blaKPC-2 gene by microdilution test; method in brief: as §1
Pseudomonas aeruginosa [40] = assay: Antibacterial activity against Pseudomonas aeruginosa M7525 clinical isolate expressing blaSPM gene by microdilution test; method in brief: as §1
[41] = tested on: Staphylococcus epidermidis; assay: Antibacterial activity against Staphylococcus epidermidis M2923 by microdilution test; method in brief: as §1
Enterococcus faecalis [42] = assay: Antibacterial activity against Enterococcus faecalis M4449 clinical isolate expressing vanA gene by microdilution test; method in brief: as §2
Staphylococcus aureus [43] = assay: Antibacterial activity against Staphylococcus aureus P33 clinical isolate expressing msrA gene by microdilution test; method in brief: as §1
Pseudomonas aeruginosa [44] = assay: Antibacterial activity against Pseudomonas aeruginosa M13513 clinical isolate expressing blaKPC-2 gene by microdilution test; method in brief: as §2
Klebsiella pneumoniae [45] = assay: Antibacterial activity against Klebsiella pneumoniae PFAV3 by microdilution test; method in brief: as §2
Enterococcus faecalis [46] = assay: Antibacterial activity against Enterococcus faecalis M6383 clinical isolate expressing vanA gene by microdilution test; method in brief: as §2
Staphylococcus cohnii = assay: Antibacterial activity against Staphylococcus cohnii M6767 clinical isolate expressing mecA gene by microdilution test; method in brief: as §1
Enterococcus faecalis [47] = assay: Antibacterial activity against Enterococcus faecalis ATCC 51299 clinical isolate expressing vanB gene by microdilution test; method in brief: as §2
Staphylococcus aureus [48] = assay: Antibacterial activity against Staphylococcus aureus M6820 clinical isolate expressing mecA gene by microdilution test; method in brief: as §1
Enterococcus faecalis [49] = assay: Antibacterial activity against Enterococcus faecalis M4899 clinical isolate expressing vanB gene by microdilution test; method in brief: as §2

With H-RIVQRIKKWLLKWKKLGY-NH2 the MIC90 [1] was 8 µg/mL, the MIC90 (Acinetobacter sp. [2]) was 64 µg/mL and the MIC90 (Klebsiella pneumoniae [3]) was 8 µg/mL. For the same substance, the MIC90 (Pseudomonas aeruginosa [4]) was 64 µg/mL, the MIC90 (Acinetobacter sp. [5]) was 64 µg/mL and the MIC90 (Enterococcus faecium [6]) was 16 µg/mL. It also gave an MIC90 (Acinetobacter sp. [7]) of 64 µg/mL, an MIC90 (Enterococcus faecalis [8]) of 128 µg/mL and an MIC90 (Acinetobacter sp. [9]) of 64 µg/mL. For the same substance, the MIC90 (Enterococcus faecium [10]) was 16 µg/mL, the MIC90 (Acinetobacter sp. [11]) was 128 µg/mL and the MIC90 (Klebsiella pneumoniae [12]) was 64 µg/mL. The MIC90 (Escherichia coli [13]) was 128 µg/mL, the MIC90 (Enterococcus faecalis [14]) was 128 µg/mL and the MIC90 [15] was 8 µg/mL. It also gave an MIC90 (Staphylococcus warneri) of 8 µg/mL, an MIC90 (Escherichia coli [16]) of 64 µg/mL and an MIC90 (Staphylococcus aureus [17]) of 64 µg/mL. It also gave an MIC90 (Staphylococcus aureus [18]) of 32 µg/mL, an MIC90 [19] of 8 µg/mL and an MIC90 (Klebsiella pneumoniae [20]) of 64 µg/mL. It also gave an MIC90 (Escherichia coli [21]) of 32 µg/mL, an MIC90 (Pseudomonas aeruginosa [22]) of 64 µg/mL and an MIC90 (Klebsiella pneumoniae [23]) of 64 µg/mL. For the same substance, the MIC90 (Staphylococcus aureus [24]) was 32 µg/mL, the MIC90 (Enterococcus gallinarum [25]) was 16 µg/mL and the MIC90 (Enterococcus gallinarum [26]) was 16 µg/mL. It also gave an MIC90 (Pseudomonas aeruginosa [27]) of 64 µg/mL, an MIC90 [28] of 8 µg/mL and an MIC90 (Enterococcus faecium [29]) of 16 µg/mL. It also gave an MIC90 (Klebsiella pneumoniae [30]) of 16 µg/mL, an MIC90 (Enterococcus faecalis [31]) of 256 µg/mL and an MIC90 (Staphylococcus hominis) of 4 µg/mL. The MIC90 (Acinetobacter sp. [32]) was 64 µg/mL, the MIC90 (Escherichia coli [33]) was 16 µg/mL and the MIC90 (Pseudomonas aeruginosa [34]) was 128 µg/mL. It also gave an MIC90 (Enterococcus faecium [35]) of 8 µg/mL, an MIC90 (Staphylococcus aureus [36]) of 64 µg/mL and an MIC90 (Klebsiella pneumoniae [37]) of 32 µg/mL. The MIC90 (Klebsiella pneumoniae [38]) was 32 µg/mL, the MIC90 (Pseudomonas aeruginosa [39]) was 32 µg/mL and the MIC90 (Pseudomonas aeruginosa [40]) was 64 µg/mL. For the same substance, the MIC90 [41] was 16 µg/mL, the MIC90 (Enterococcus faecalis [42]) was 128 µg/mL and the MIC90 (Staphylococcus aureus [43]) was 64 µg/mL. The MIC90 (Pseudomonas aeruginosa [44]) was 64 µg/mL, the MIC90 (Klebsiella pneumoniae [45]) was 128 µg/mL and the MIC90 (Enterococcus faecalis [46]) was 128 µg/mL. For the same substance, the MIC90 (Staphylococcus cohnii) was 8 µg/mL, the MIC90 (Enterococcus faecalis [47]) was 256 µg/mL and the MIC90 (Staphylococcus aureus [48]) was 64 µg/mL. The MIC90 (Enterococcus faecalis [49]) was 256 µg/mL.
